Reference: ChEMBL document CHEMBL5620421, “2,6-Disubstituted 7-(naphthalen-2-ylmethyl)-7H-purines as a new class of potent antitubercular agents inhibiting DprE1” (Eur J Med Chem, 2023)
In brackets after ≈: the same amount, converted by molar mass. Activity calls are given as the source filed them. No cut-off for these calls is given here.

What was measured:
[1] = test system: Mycobacterium tuberculosis; assay: Antibacterial activity against Mycobacterium tuberculosis H37Rv assessed as inhibition of bacterial growth by micro-broth dilution method; assay type: functional
How it was run: (§1)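 Micromethod MIC in Sula's semisynthetic medium. MIC is the lowest concentration inhibiting >99% of the mycobacterial population. Isoniazid was the standard drug.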

[2] = test system: Mycobacterium tuberculosis; assay: (§2) Antimycobacterial activity against isoniazid/ethambutol/rifampin/streptomycin/amikacin/gentamicin/clofazimine/ofloxacin […] MDR/XDR clinical isolate Mycobacterium tuberculosis 8666/2010 assessed as inhibition of mycobacterial growth measured after 14 to 21 days of incubation by Sulas semisynthetic medium based assay; assay type: functional, organism-based; conditions: time 14-21 day
How it was run: (§3)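 Clinical MDR/XDR M. tuberculosis isolates were tested by the Sula's semisynthetic medium micromethod. Compounds in DMSO at 1000 to 0.5 μmol/L, in twofold-type steps. Incubation at 37 °C, read at 14 and 21 days. MIC99 is the lowest concentration inhibiting >99% of growth. Drug resistance or susceptibility of each isolate is to amikacin, clofazimine, gentamicin, ofloxacin, streptomycin and the others listed.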

[3] = test system: Mycobacterium tuberculosis; assay: as §2, with “234/2005” for “8666/2010”; assay type: functional, organism-based; conditions: time 14-21 day; how it was run: as §3
[4] = test system: Mycobacterium tuberculosis; assay: as §2, with “7357/1998” for “8666/2010”; assay type: functional, organism-based; conditions: time 14-21 day; how it was run: as §3
[5] = test system: Mycobacterium tuberculosis; assay: as §2, with “9449/2007” for “8666/2010”; assay type: functional, organism-based; conditions: time 14-21 day; how it was run: as §3
[6] = test system: Mycobacterium tuberculosis; assay: as §2, with “PRAHA 4” for “8666/2010”; assay type: functional, organism-based; conditions: time 14-21 day; how it was run: as §3
[7] = test system: Mycobacterium tuberculosis; assay: as §2, with “PRAHA 1” for “8666/2010”; assay type: functional, organism-based; conditions: time 14-21 day; how it was run: as §3
[8] = test system: Mycobacterium tuberculosis; assay: Antibacterial activity against Mycobacterium tuberculosis H37Rv (ATCC 27294) assessed as inhibition of bacterial growth incubated for 14 days; assay type: functional; conditions: 336 h, time 14 day; how it was run: as §1
Mycobacterium kansasii [9] = assay: Antitubercular activity against Mycobacterium kansasii CNCTC My 235/80 assessed as inhibition of bacterial growth measured after 7 days of incubation by Sulas semisynthetic medium based assay; assay type: functional; conditions: CNCTC My 235/80, 168 h, time 7 day
How it was run: (§4)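 Micromethod in Sula's semisynthetic medium. MIC is the lowest concentration inhibiting >99% of the mycobacterial population. Isoniazid was the standard.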

Mycobacterium avium [10] = assay: Antitubercular activity against Mycobacterium avium CNCTC My 330/88 assessed as inhibition of bacterial growth measured after 21 days of incubation by Sulas semisynthetic medium based assay; assay type: functional; conditions: CNCTC My 330/88, 504 h, time 21 day
How it was run: (§5)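 M. avium was tested by the micromethod in Sula's semisynthetic medium. Compounds in DMSO at 1000 to 0.5 μmol/L. Incubation at 37 °C, read at 14 and 21 days. MIC is the lowest concentration giving >99% growth inhibition.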

Klebsiella pneumoniae [11] = assay: Antibacterial activity against ESBL negative Klebsiella pneumoniae C1950 assessed as inhibition of bacterial growth incubated for 24 to 48 hrs by microdilution broth method; assay type: functional, organism-based; conditions: time 24-48 hrs
How it was run: (§6)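 Clinical isolates kept at –70 °C and subcultured twice on Mueller-Hinton agar, using the second subculture. Broth microdilution in Mueller-Hinton broth at pH 7.4 with two-fold serial compound dilutions and DMSO ≤1% final. Inoculum was 10 μL of a 1.5 × 10⁸ CFU/mL suspension. Incubated at 36 °C ± 1 °C and read at 24 h and 48 h. MIC taken as 95% growth inhibition.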

Mycobacterium avium [12] = assay: Antitubercular activity against Mycobacterium avium CNCTC My 330/88 assessed as inhibition of bacterial growth measured after 14 days of incubation by Sulas semisynthetic medium based assay; assay type: functional; conditions: CNCTC My 330/88, 336 h, time 14 day; how it was run: as §5
Klebsiella pneumoniae [13] = assay: Antibacterial activity against ESBL positive Klebsiella pneumoniae C1914 assessed as inhibition of bacterial growth incubated for 24 to 48 hrs by microdilution broth method; assay type: functional, organism-based; conditions: time 24-48 hrs; how it was run: as §6
[14] = test system: Staphylococcus epidermidis; assay: Antibacterial activity against Staphylococcus epidermidis C1936 assessed as inhibition of bacterial growth incubated for 24 to 48 hrs by microdilution broth method; assay type: functional, organism-based; conditions: time 24-48 hrs; how it was run: as §6
[15] = test system: Mycobacterium tuberculosis; assay: Antitubercular activity against Mycobacterium tuberculosis CNCTC My 331/88 (H37Rv) assessed as inhibition of bacterial growth measured after 21 days of incubation by Sulas semisynthetic medium based assay; assay type: functional; conditions: 504 h, time 21 day; how it was run: as §1
Mycobacterium kansasii [16] = assay: Antitubercular activity against Mycobacterium kansasii CNCTC My 235/80 assessed as inhibition of bacterial growth measured after 21 days of incubation by Sulas semisynthetic medium based assay; assay type: functional; conditions: CNCTC My 235/80, 504 h, time 21 day; how it was run: as §4
Staphylococcus aureus [17] = assay: Antibacterial activity against methicilin-resistant Staphylococcus aureus C1923 assessed as inhibition of bacterial growth incubated for 24 to 48 hrs by microdilution broth method; assay type: functional, organism-based; conditions: time 24-48 hrs
How it was run: (§7)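 Clinical isolates, stored at −70 °C, were passaged twice on Mueller-Hinton agar. Broth microdilution in Mueller-Hinton broth, pH 7.4, with twofold serial dilutions. DMSO was at most 1% final. Inoculum 1.5 × 10⁸ CFU/mL suspension. MIC is 95% growth inhibition, read after 24 and 48 h at 36 °C.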

HepG2 = assay: Cytotoxicity against human HepG2 cells incubated for 24 hrs by MTT assay; assay type: functional, cell-based; conditions: HepG2, 24 h
How it was run: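 HepG2 cells in DMEM with 10% FBS, seeded at 15 × 10³ cells/well and attached overnight. Exposed for 24 h to serial dilutions prepared from DMSO stocks, final DMSO ≤1%. Then given fresh medium with 0.5 mg/mL MTT for 1 h at 37 °C. Formazan dissolved in DMSO and read at 570 nm. IC50 from 4-parameter nonlinear regression; three independent experiments in triplicate, mean ± SD.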

Staphylococcus aureus [18] = assay: Antibacterial activity against Staphylococcus aureus C1947 assessed as inhibition of bacterial growth incubated for 24 to 48 hrs by microdilution broth method; assay type: functional, organism-based; conditions: time 24-48 hrs; how it was run: as §6
[19] = Selectivity index, ratio of IC50 for cytotoxicity against human HepG2 cells by MTT assay to MIC99 for antitubercular activity against Mycobacterium tuberculosis CNCTC My 331/88 (H37Rv) assessed as inhibition of bacterial growth measured after 14 days of incubation; assay type: functional; conditions: time 14 day
How it was run: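 HepG2 cells, 15 × 10³/well, were attached overnight and exposed 24 h to serial dilutions (DMSO ≤1%). Read by MTT at 0.5 mg/mL for 1 h and 570 nm. IC50 from 4-parameter regression, three independent experiments in triplicate. SI is HepG2 IC50 divided by H37Rv MIC99.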

[20] = test system: Mycobacterium tuberculosis; assay: Antitubercular activity against Mycobacterium tuberculosis CNCTC My 331/88 (H37Rv) assessed as inhibition of bacterial growth measured after 14 days of incubation by Sulas semisynthetic medium based assay; assay type: functional; conditions: 336 h, time 14 day; how it was run: as §1
Enterococcus faecium = assay: Antibacterial activity against vancomycin-resistant Enterococcus faecium assessed as inhibition of bacterial growth incubated for 24 to 48 hrs by microdilution broth method; assay type: functional, organism-based; conditions: time 24-48 hrs; how it was run: as §7
Pseudomonas aeruginosa = assay: Antibacterial activity against multidrug-resistant Pseudomonas aeruginosa A1245 assessed as inhibition of bacterial growth incubated for 24 to 48 hrs by microdilution broth method; assay type: functional, organism-based; conditions: time 24-48 hrs; how it was run: as §7
Escherichia coli = assay: Antibacterial activity against Escherichia coli A1235 assessed as inhibition of bacterial growth incubated for 24 to 48 hrs by microdilution broth method; assay type: functional, organism-based; conditions: time 24-48 hrs; how it was run: as §6
Mycobacterium kansasii [21] = assay: Antitubercular activity against Mycobacterium kansasii CNCTC My 235/80 assessed as inhibition of bacterial growth measured after 14 days of incubation by Sulas semisynthetic medium based assay; assay type: functional; conditions: CNCTC My 235/80, 336 h, time 14 day; how it was run: as §4

Which MIC [1] does the source give for `O=c1nc(N2CCN(CC3CCCCC3)CC2)sc2c([N+](=O)[O-])cc(C(F)(F)F)cc12` [MACOZINONE] here?
Its MIC is no more than 0.19 ng/mL.

With GENTAMICIN as the compound, how does the MIC99 [2] read?
Its MIC99 is 2 µM.

And the MIC99 [3]?
Its MIC99 is 0.25 µM.

And the MIC99 [4]?
Its MIC99 is 1 µM.

And the MIC99 [5]?
The MIC99 was 1 µM.

What about the MIC99 [6] of the same compound?
The MIC99 was 0.5 µM.

And the MIC99 [7]?
Its MIC99 is 1 µM.

With `O=C1CCc2c(OC[C@]3(O)CCN(c4c(F)cc(Cl)cc4F)C[C@H]3O)ccc(F)c2N1` [QUABODEPISTAT] as the compound, how does the MIC [8] read?
Its MIC is 0.5 ng/mL (≈ 1.09 nM).

For `CCCCNc1nc(N2CCOCC2)nc2ncn(Cc3ccc4ccccc4c3)c12`, which MIC99 (Mycobacterium kansasii [9]) is on record?
The MIC99 was 8 µM (≈ 3.33 µg/mL).

And the MIC99 (Mycobacterium avium [10])?
Its MIC99 is 125 µM (≈ 52.1 µg/mL).

And the Activity (Klebsiella pneumoniae [11])?
The Activity was “inactive”.

What about the MIC99 (Mycobacterium avium [12]) of the same compound?
The MIC99 was 64 µM (≈ 26.7 µg/mL).

And the Activity (Klebsiella pneumoniae [13])?
Its Activity is “inactive”.

What about the Activity [14] of the same compound?
The Activity was “inactive”.

And the MIC99 [15]?
The MIC99 was 4 µM (≈ 1.67 µg/mL).

And the MIC99 (Mycobacterium kansasii [16])?
The MIC99 was 8 µM (≈ 3.33 µg/mL).

And the Activity (Staphylococcus aureus [17])?
The Activity was “inactive”.

What about the IC50 (HepG2) of the same compound?
Its IC50 is 30.8 µM.

And the Activity (Staphylococcus aureus [18])?
Its Activity is “inactive”.

And the “Selectivity Index” value [19]?
The value was 7.7.

What about the MIC99 [20] of the same compound?
The MIC99 was 4 µM (≈ 1.67 µg/mL).

And the Activity (Enterococcus faecium)?
Its Activity is “inactive”.

And the Activity (Pseudomonas aeruginosa)?
Its Activity is “inactive”.

And the Activity (Escherichia coli)?
The Activity was “inactive”.

What about the MIC99 (Mycobacterium kansasii [21]) of the same compound?
Its MIC99 is 8 µM (≈ 3.33 µg/mL).

With `C[C@H]1COC2(CCN(c3nc(=O)c4cc(C(F)(F)F)cc([N+](=O)[O-])c4s3)CC2)O1` [BTZ-043] as the compound, how does the MIC [1] read?
The MIC was 1 ng/mL (≈ 2.32 nM).

Which MIC [8] does the source give for `COc1ncnc(Cn2cc(C(=O)NCCO)c3ncc(C)cc32)c1C` [TBA-7371] here?
The MIC was 640 ng/mL (≈ 1800 nM).

With `CCCNc1nc(N2CCOCC2)nc2ncn(Cc3ccc4ccccc4c3)c12` as the compound, how does the MIC99 (Mycobacterium kansasii [9]) read?
The MIC99 was 8 µM (≈ 3.22 µg/mL).

What about the MIC99 (Mycobacterium avium [10]) of the same compound?
Its MIC99 is 125 µM (≈ 50.3 µg/mL).

And the Activity (Klebsiella pneumoniae [11])?
Its Activity is “inactive”.

What about the MIC99 (Mycobacterium avium [12]) of the same compound?
Its MIC99 is 125 µM (≈ 50.3 µg/mL).

What about the Activity (Klebsiella pneumoniae [13]) of the same compound?
The Activity was “inactive”.

What about the Activity [14] of the same compound?
Its Activity is “inactive”.

What about the MIC99 [15] of the same compound?
The MIC99 was 4 µM (≈ 1.61 µg/mL).

What about the MIC99 (Mycobacterium kansasii [16]) of the same compound?
The MIC99 was 16 µM (≈ 6.44 µg/mL).

And the Activity (Staphylococcus aureus [17])?
The Activity was “inactive”.

What about the IC50 (HepG2) of the same compound?
The IC50 was 40.5 µM.

What about the Activity (Staphylococcus aureus [18]) of the same compound?
The Activity was “inactive”.

What about the “Selectivity Index” value [19] of the same compound?
The value was 10.1.

What about the MIC99 [20] of the same compound?
The MIC99 was 4 µM (≈ 1.61 µg/mL).

And the Activity (Enterococcus faecium)?
Its Activity is “inactive”.

What about the Activity (Pseudomonas aeruginosa) of the same compound?
The Activity was “inactive”.

What about the Activity (Escherichia coli) of the same compound?
The Activity was “inactive”.

What about the MIC99 (Mycobacterium kansasii [21]) of the same compound?
Its MIC99 is 8 µM (≈ 3.22 µg/mL).
